In ChEMBL document CHEMBL3421622, “New organochalcogen multitarget drug: synthesis and antioxidant and antitumoral activities of chalcogenozidovudine derivatives” (J Med Chem, 2015):
Blank lines part the entries; values can stand above or below the compound they belong to. Activity calls are given as the source filed them. No cut-off for these calls is given here.

Columns and labels:
[1] = Antioxidant activity assessed as thiol peroxidase-like activity assessed as time required to oxidize 50% of benzenethiol during reduction of hydrogen peroxide measured for 180 secs by UV spectroscopic analysis; settings: 0.05 h
Brain = test: Antioxidant activity in Wistar rat brain assessed as inhibition of TBARS formation at 200 uM after 60 mins by spectrophotometric method relative to control; format: functional
How it was run: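 Adult male Wistar rat brain (250−350 g) homogenized 1:10 w/v in 10 mM Tris-HCl pH 7.4 and spun at 2000 rpm for 10 min; low-speed supernatant (S1) used. Blank lacked Fe. TBARS read at 532 nm against MDA standard. Three experiments.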

Liver [2] = test: Toxicity in rat liver slices assessed as change in ALT release relative to control; settings: in vitro
5637 [3] = test: Upregulation of caspase-9 mRNA expression in human 5637 cells at 100 uM after 48 hrs by real-time PCR analysis relative to control; format: functional, cell-based
How it was run: (§1)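 5637 cells seeded at 2 × 10^5 per well and grown 24 h. Treated with 50 or 100 μM for 48 h, washed in PBS, RNA extracted. Bax, Bcl-2, caspase-9 and survivin mRNA measured by real-time PCR; Bax:Bcl-2 ratio derived. Experiments in triplicate.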

5637 [4] = test: Cytotoxicity against human 5637 cells assessed as growth inhibition at 50 uM after 48 hrs by MTT assay relative to control; format: functional; settings: Homo sapiens, 5637, 48 h; read-out: GI
How it was run: (§2)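 5637 cells in log phase, seeded at 2 × 10^4 per well and grown 24 h. Exposed for 24, 48 or 72 h to 200−12.5 μM in DMSO (final ≤0.25%, vehicle group included). MTT added for 3 h, formazan dissolved in DMSO, read at 492 nm. Growth inhibition = [1 − Abs treated/Abs control] × 100%. […] Three independent experiments.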

5637 [5] = test: Downregulation of Bcl2 mRNA expression in human 5637 cells at 100 uM after 48 hrs by real-time PCR analysis relative to control; format: functional, cell-based
How it was run: as §1

[6] = Antioxidant activity assessed as thiol peroxidase-like activity assessed as time required to oxidize 50% of benzenethiol during reduction of hydrogen peroxide measured for 180 secs by UV spectroscopic analysis relative to control; settings: 0.05 h
5637 [7] = test: Induction of apoptosis in human 5637 cells assessed as ratio of Bax mRNA to Bcl2 mRNA level at 100 uM after 48 hrs by real-time PCR analysis (reference value: 0.08 to 0.13); format: functional
How it was run: as §1

5637 [8] = test: Cytotoxicity against human 5637 cells assessed as dead cells at 100 uM after 48 hrs by calcein/ethidium bromide staining-based fluorescence microscopic analysis relative to control; format: functional, cell-based
How it was run: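 5637 bladder carcinoma cells (DMEM, 10% FBS) seeded at 2 × 10^4 per well and grown 24 h. Exposed to 100 or 50 μM compound for 48 h. Washed, then stained with calcein (live, green) and ethidium homodimer (dead, red). Scored by multicolor fluorescence microscopy.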

5637 [9] = test: Induction of apoptosis in human 5637 cells at 50 uM after 48 hrs by annexin V-PE/7-AAD staining-based flow cytometric analysis (reference value: 7.36%); format: functional
Liver [10] = test: Toxicity in rat liver assessed as change in AST release relative to control; format: tissue-based
5637 [11] = test: Downregulation of survivin mRNA expression in human 5637 cells at 100 uM after 48 hrs by real-time PCR analysis relative to control; format: functional, cell-based
How it was run: as §1

5637 [12] = test: Induction of apoptosis in human 5637 cells assessed as DNA fragmentation at 50 to 100 uM after 48 hrs by TUNEL assay relative to control; format: functional, cell-based
How it was run: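 5637 cells treated 48 h, then collected and fixed. TdT-mediated BrdU labelling of fragmented DNA, detected with TMR-anti-BrdU after 30 min staining in the dark at room temperature. TUNEL-positive cells counted by flow cytometry.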

5637 [13] = test: Induction of apoptosis in human 5637 cells assessed as ratio of Bax mRNA to Bcl2 mRNA level at 50 uM after 48 hrs by real-time PCR analysis (reference value: 0.08 to 0.13); format: functional
How it was run: as §1

Liver [14] = test: Toxicity in rat liver assessed as effect on cell viability at 50 to 200 uM after 2 hrs by MTT reduction assay relative to control
How it was run: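 Liver slices from healthy adult rats preincubated 10 min in Krebs Ringer pH 7.4. Compound added to 200, 100 or 50 μM final for 2 h at 37 °C. MTT (5 mg/mL) added for 30 min at 37 °C, formazan dissolved in DMSO, absorbance read at 570 and 700 nm. Expressed as % of untreated; three experiments.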

5637 [15] = test: Induction of apoptosis in human 5637 cells assessed as early and late apoptotic cells at 100 uM after 48 hrs by annexin V-PE/7-AAD staining-based flow cytometric analysis (reference value: 7.36%); format: functional
5637 [16] = test: Cytotoxicity against human 5637 cells assessed as growth inhibition after 48 hrs by MTT assay; format: functional, cell-based; settings: Homo sapiens, 5637, 48 h
How it was run: as §2

5637 [17] = test: Cytotoxicity against human 5637 cells assessed as growth inhibition at 12.5 to 200 uM after 48 hrs by MTT assay relative to control; format: functional
How it was run: as §2

5637 [18] = test: Cytotoxicity against human 5637 cells assessed as growth inhibition at 100 to 200 uM after 48 hrs by MTT assay relative to control; format: functional
How it was run: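 5637 bladder carcinoma cells in DMEM with 10% FBS, seeded 2 × 10^4/well, grown 24 h at 37 °C, 5% CO2. Exposed to 200–12.5 μM from DMSO stocks (final DMSO ≤0.25%, solvent control) for 48 h. MTT added for 3 h, formazan dissolved in DMSO, read at 492 nm. Growth inhibition = [1 − Abs treated/Abs control] × 100%. Three independent experiments.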

t50 [1]: 66.3 min
Structure (SMILES): Cc1cn([C@H]2C[C@H](N=[N+]=[N-])[C@@H](C[Se]c3cccc4ccccc34)O2)c(=O)[nH]c1=O
inhibition at 200 µM (Brain; 1 h): 80%

t50 [1]: 97.5 min
Structure (SMILES): Cc1cc(C)c([Se]C[C@H]2O[C@@H](n3cc(C)c(=O)[nH]c3=O)C[C@@H]2N=[N+]=[N-])c(C)c1
inhibition (Brain): Active

fold change (FC) [6]: 4
t50 [1]: 15.2 min
Structure (SMILES): Cc1cn([C@H]2C[C@H](N=[N+]=[N-])[C@@H](C[Se]c3ccc(Cl)cc3)O2)c(=O)[nH]c1=O
Activity (Liver [2]): Non-toxic
Activity 5637 [3]: Active
inhibition of growth at 50 µM 5637 [4]: 50%
Activity 5637 [5]: Active
Ratio 5637 [7]: 4.8
Activity 5637 [8]: Active
Activity 5637 [9]: 71.12%
Activity (Liver [10]): Non-toxic
Activity 5637 [11]: Active
Activity 5637 [12]: Active
Ratio 5637 [13]: 0.9
inhibition (Brain): Active
Activity (Liver [14]): Non-toxic
Activity 5637 [15]: 92.8%
IC50 5637 [16]: 40.4 µM

fold change (FC) [6]: 4
t50 [1]: 22.5 min
Structure (SMILES): Cc1ccc([Se]C[C@H]2O[C@@H](n3cc(C)c(=O)[nH]c3=O)C[C@@H]2N=[N+]=[N-])cc1
Activity (Liver [2]): Non-toxic
Activity 5637 [3]: Active
inhibition of growth at 50 µM 5637 [4]: 50%
Activity 5637 [5]: Active
Ratio 5637 [7]: 19.4
Activity (Liver [10]): Non-toxic
Activity 5637 [11]: Active
Activity 5637 [12]: Active
Ratio 5637 [13]: 0.5
inhibition (Brain): Active
Activity (Liver [14]): Non-toxic
Activity 5637 [15]: 89.6%
IC50 5637 [16]: 51.6 µM

t50 [1]: 66.5 min
Structure (SMILES): Cc1cn([C@H]2C[C@H](N=[N+]=[N-])[C@@H](CO)O2)c(=O)[nH]c1=O [ZIDOVUDINE]
growth inhibition (GI) 5637 [17]: >50%
Activity (Liver [2]): Non-toxic
inhibition of growth at 50 µM 5637 [4]: 50%
Activity 5637 [5]: Active
Activity 5637 [8]: inactive
Activity 5637 [9]: 7.74%
Activity (Liver [10]): Non-toxic
Activity 5637 [12]: inactive
IC50 5637 [16]: 7 µM

Structure (SMILES): Cc1cn([C@H]2C[C@H](N=[N+]=[N-])[C@@H](C[Se]c3ccccc3)O2)c(=O)[nH]c1=O
Activity (Liver [2]): Non-toxic
Activity 5637 [3]: Active
Activity 5637 [5]: Active
t50 [1]: 56.4 min
Ratio 5637 [7]: 10.6
Activity (Liver [10]): Non-toxic
Activity 5637 [11]: Active
Activity 5637 [12]: Active
Ratio 5637 [13]: 1.45
inhibition (Brain): Active
Activity (Liver [14]): Non-toxic
Activity 5637 [15]: 90.74%
IC50 5637 [16]: 78.9 µM
growth inhibition (GI) 5637 [18]: >50%
